Bioassay records from PubChem BioAssay.
An excerpt weighted towards active compounds, which were near 4.3% of everything screened.
CAL PDZ FP-1: inhibitors of human CAL PDZ peptide binding | Q9HD26 | purified CAL PDZ, TMR-peptide fluorescence polarization, 1 h | inhibition, % at 20 µM | hit rate 0.02% among 330,000 | AID 504414;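 active = highest replicate inhibition of at least 40%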
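Control set: unlabelled peptide and DMSO controls / Material: purified CerCALP PDZ construct / Timing: 1 h incubation at room temperature before polarization reading / Doses: 20 µM, one dose / Detection: fluorescence polarization (mP)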
Rtt109 Vps75: blocks Candida albicans Rtt109/Vps75 acetyltransferase activity; Q5AAJ8; purified Rtt109/Vps75, ThioGlo CoA-SH fluorescence, 4 h; inhibition, % at 34.9 µM; hit rate 0.16% among 330,000; AID 540336;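 active = inhibition of at least 50% in every replicate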
Target sequence (Q5AAJ8 whole entry, looked up): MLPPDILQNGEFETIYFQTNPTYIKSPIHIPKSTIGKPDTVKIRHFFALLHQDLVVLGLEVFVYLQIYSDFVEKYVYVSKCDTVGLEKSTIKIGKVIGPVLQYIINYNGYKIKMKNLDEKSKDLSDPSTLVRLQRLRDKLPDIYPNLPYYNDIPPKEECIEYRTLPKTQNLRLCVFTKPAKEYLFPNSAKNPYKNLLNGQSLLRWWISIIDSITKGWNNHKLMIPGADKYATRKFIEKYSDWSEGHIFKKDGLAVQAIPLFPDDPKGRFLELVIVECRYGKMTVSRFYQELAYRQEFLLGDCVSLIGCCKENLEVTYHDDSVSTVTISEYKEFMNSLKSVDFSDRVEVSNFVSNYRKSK
Dyrk1A ADPGlo: blocks rat Dyrk1A kinase activity; Q63470; ADP-Glo luminescence, NFATc1 peptide; inhibition, % at 12.5 µM; hit rate 0.43% among 310,000; in the data active = inhibition above about 50%
ALR inh: human ALR oxidase inhibition via reduced H2O2; P55789; hit rate 3.8% among 290,000; purified ALR, DTT oxidation, H2O2 HRP-luminol luminescence; AID 485317; inhibition, % (no concentration beside the values);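 active = mean replicate inhibition above about 79%, with every replicate also reaching it, limit read from the data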
Target sequence (P55789 whole entry, looked up): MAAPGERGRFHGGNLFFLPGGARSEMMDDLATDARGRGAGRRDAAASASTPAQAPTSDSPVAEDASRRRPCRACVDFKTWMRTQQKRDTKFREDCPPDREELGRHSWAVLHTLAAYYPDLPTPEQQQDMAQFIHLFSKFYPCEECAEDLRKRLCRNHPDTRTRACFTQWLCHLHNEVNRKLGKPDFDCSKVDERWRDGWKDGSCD
CAL PDZ FP-2: CAL PDZ (human) peptide binding inhibition; purified CAL PDZ, TMR-peptide fluorescence polarization, 1 h; Q9HD26; hit rate 0.92% among 300,000; inhibition, % at 24.9 µM; AID 602252;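 active = mean inhibition of at least 30% with at least half of replicates also reaching 30%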
ADP-Glo artifact: counter-screen for Dyrk1A inhibitors: ADP-Glo luciferase artifacts; 1,300 tested, under 10 active; shares compounds with Dyrk1A ADPGlo; AC50, µM (top dose mostly 12 µM); ADP-Glo luciferase artifact assay, no Dyrk1A, luminescence;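 active = fitted half-maximal dose AC50 no more than ten times the top valid tested dose, with luminescence dropping as dose rises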
Of the large screens only hits and unclear results are named; the others gave an inactive call (follow-up assays come after a bar, where shown).

O=C1C=C(N2CCOCC2)c2ccccc2C1=O	Dyrk1A ADPGlo 56 | ADP-Glo artifact inactive
Cc1ccc(OCC(=O)c2c[nH]c3ccccc23)c([N+](=O)[O-])n1	none (no result: CAL PDZ FP-2)
CC(C)CN(C)C(=O)CC1C(=O)NCCN1C (stereo not drawn)	none
O=C(NC1CCCCC1)C12CC3CC(C1)CC(n1cncn1)(C3)C2	none
COc1cc(C(=O)NCCN2CCN(C(=O)c3cc(OC)c(OC)c(OC)c3)CC2)cc(OC)c1OC	none
Fc1ccccc1/C=N/Nc1ncnc2nc[nH]c12	Dyrk1A ADPGlo 55 | ADP-Glo artifact inactive
CC(=O)Nc1cccc(NC(=O)c2cc3ccccc3o2)c1	Dyrk1A ADPGlo 53 | ADP-Glo artifact inactive
COc1ccccc1/C=C/C=N/n1c(-c2n[nH]c3c2CCC3)n[nH]c1=S	none (no result: CAL PDZ FP-1, Rtt109 Vps75, Dyrk1A ADPGlo, CAL PDZ FP-2)
COc1ccc(-c2nn(-c3ccccc3)cc2CO)cc1	Dyrk1A ADPGlo 62 | ADP-Glo artifact inactive
O=C(Nc1cccc(-c2nc3ncccc3o2)c1)c1cc2ccccc2o1	Dyrk1A ADPGlo 56 | ADP-Glo artifact inactive
Cc1ccccc1C(=O)N1CCN(c2ccc(NC(=O)c3cccc(OC(C)C)c3)cc2)CC1	Dyrk1A ADPGlo 60 | ADP-Glo artifact inactive
CCCCn1c(N2CCC(Cc3ccccc3)CC2)nc2c1c(=O)[nH]c(=O)n2C	Dyrk1A ADPGlo 56 (no result: ALR inh) | ADP-Glo artifact inactive
Cc1ccc(N(C(=O)c2csnn2)C(C(=O)NC2CCCCC2)c2cccnc2)c(C)c1 (stereo not drawn)	none (no result: ALR inh)
O=S(=O)(c1cccc2nsnc12)N1CCOCC1	none
CCCc1nc2c(=O)n(C)c(=O)nc-2n(C)n1	Dyrk1A ADPGlo 65 (no result: ALR inh) | ADP-Glo artifact inactive
Fc1cccc(CSc2ccc(-c3ccc4c(c3)OCO4)nn2)c1	none
COc1ccc(N2C(=O)C3CCCN3C2c2cc(OC)c(OC)c(OC)c2)cc1 (stereo not drawn)	Dyrk1A ADPGlo 62 (no result: CAL PDZ FP-2) | ADP-Glo artifact inactive
NC1=NC(=O)/C(=C/c2cccs2)S1	Dyrk1A ADPGlo 53 | ADP-Glo artifact inactive
COc1ccc2c(c1)CCc1sc(NC(=O)c3ccco3)nc1-2	Dyrk1A ADPGlo 68 (no result: CAL PDZ FP-2) | ADP-Glo artifact inactive
CCc1nc(Nc2cccc(O)c2)c2oc3ccccc3c2n1	Dyrk1A ADPGlo 62 | ADP-Glo artifact inactive
NC(=O)c1cc(Br)cc2c3c([nH]c12)CCCC3	Dyrk1A ADPGlo 55 | ADP-Glo artifact inactive
Cc1cccc(NC(=S)NNC(=O)c2csc3c2CCC(C)C3)c1 (stereo not drawn)	Dyrk1A ADPGlo 62 (no result: ALR inh, CAL PDZ FP-2) | ADP-Glo artifact inactive
CCc1c(C)nc(SCC(=O)NNC(=O)Cc2ccc(OC)cc2)[nH]c1=O	none
O=C(CN1C(=O)NC2(CCCC2)C1=O)OCCOc1ccc(Cl)cc1	none
COc1ccc2[nH]cc(CCNC(=O)c3ccc4ccccc4n3)c2c1	none
CCc1nc(Nc2ccncc2)c2oc3ccccc3c2n1	none (no result: CAL PDZ FP-2)
Cc1cc(C)n2c(SCC(=O)Nc3ccc(F)cc3)nnc2n1	none
Cc1ccc(NC(=O)CN2CCCC2c2cccn2C)cc1C (stereo not drawn)	none
COc1cccc(-c2nnc3n2N=C(C(C)(C)C)CS3)c1	Dyrk1A ADPGlo 79 | ADP-Glo artifact inactive
CC(=O)Oc1ccc(C(=O)O)c(OC(C)=O)c1	none
CC(=O)N1CCN(c2ccc(NC(=O)c3ccc(F)cc3)cc2)CC1	none
O=C1CC(=O)N(c2ccccc2)c2ccccc21	none
N#Cc1c(N)nc2c3c(sc(=N)c2c1N)NC(=O)CC3c1c(F)cccc1Cl (stereo not drawn)	Dyrk1A ADPGlo 67 (no result: ALR inh) | ADP-Glo artifact inactive
COc1ccc2[nH]c3c(C)c4ccncc4c(C)c3c2c1	Dyrk1A ADPGlo 56 | ADP-Glo artifact inactive
Cc1ccc(OCCCn2ccnc2)c(Br)c1	none (no result: Rtt109 Vps75, Dyrk1A ADPGlo)
Cc1ccc(N=c2oc3cc(O)ccc3cc2C(N)=O)cc1	Dyrk1A ADPGlo 77, ALR inh 96 | ADP-Glo artifact inactive
CSc1nc(-c2ccc(Cl)cc2)c(C#N)c(=O)[nH]1	ALR inh inconclusive
Cc1ccc(NC(=O)CCNS(=O)(=O)c2ccc(OC(F)(F)F)cc2)c(O)c1	none
COc1ccc(Nc2ncnc3nc[nH]c23)cc1OC	Dyrk1A ADPGlo 50 (no result: CAL PDZ FP-2) | ADP-Glo artifact inactive
O=C(O)COc1ccc(/C=N/NC(=O)c2cccc3ccccc23)cc1	none (no result: ALR inh)
CC(C)(C)NC(=O)C(=O)NC(=O)c1c(F)cccc1Cl	Dyrk1A ADPGlo 63 (no result: CAL PDZ FP-2) | ADP-Glo artifact inactive
CCOC(=O)/C(=N\Nc1cc(Cl)ccc1Cl)N1CC(C)OC(C)C1 (stereo not drawn)	none
O=[N+]([O-])c1ccc2c(c1)C(=NO)c1cc(F)ccc1-2	Dyrk1A ADPGlo 68 (no result: ALR inh) | ADP-Glo artifact inactive
COc1ccc(-c2cc(=O)[nH][nH]2)cc1	Dyrk1A ADPGlo 63 | ADP-Glo artifact inactive
C=CCSC1=NC(=O)/C(=C/c2cccs2)S1	Dyrk1A ADPGlo 76 (no result: CAL PDZ FP-2) | ADP-Glo artifact inactive
C/C(=N\NC(=O)c1ccncc1)c1cccc(NC(=O)c2ccc(Cl)s2)c1	none
Cc1ccc(F)cc1NC(=O)C1C2CCC(O2)C1C(=O)O (stereo not drawn)	none
O=C(O)c1cccc(-c2ccc(/C=N/Nc3ccc([N+](=O)[O-])cc3)o2)c1	Dyrk1A ADPGlo 60 | ADP-Glo artifact inactive
COCCNc1cc(C)nc2c(-c3ccccc3OC)c(C)nn12	Dyrk1A ADPGlo 57 (no result: CAL PDZ FP-2) | ADP-Glo artifact inactive
Cc1sc(NC(=O)c2ccco2)nc1-c1ccccc1	Dyrk1A ADPGlo 52 | ADP-Glo artifact inactive
COc1ccccc1C1CCN(c2cc(O)ccc2[N+](=O)[O-])CC1	Dyrk1A ADPGlo 54 | ADP-Glo artifact inactive
CCOC(=O)c1c(NC(=O)C(C)N2CCN(S(=O)(=O)c3cccs3)CC2)sc2c1CCC(C)C2 (stereo not drawn)	none
O=c1cc(-c2ccccc2Cl)oc2c(NS(=O)(=O)c3ccccc3C(F)(F)F)ccc(O)c12	Dyrk1A ADPGlo 59 | ADP-Glo artifact inactive
C=CCNC(=O)/C(=C/c1ccco1)NC(=O)c1ccc(Br)o1	none
COc1ccccc1C1CCN(C(=O)c2ccccc2)CC1	none
CCC(=O)Nc1nc(-c2ccc3c(c2)OCCO3)cs1	Dyrk1A ADPGlo 52, ALR inh 86 (no result: CAL PDZ FP-2) | ADP-Glo artifact inactive
Nc1nc(Nc2ccccc2)nc2ccccc12	Dyrk1A ADPGlo 56 | ADP-Glo artifact inactive
CCOC(=O)c1ccc(NC(=S)Nc2ccc(Br)cc2N)cc1	Dyrk1A ADPGlo 63 | ADP-Glo artifact inactive
O=C1CCN(c2ccc([N+](=O)[O-])cc2F)CC1	none (no result: Dyrk1A ADPGlo)
COc1cc(/C=N/n2c(-c3cc(C)[nH]n3)n[nH]c2=S)ccc1O	none (no result: ALR inh)
O=C(NC1CCCCCCC1)c1cc([N+](=O)[O-])ccc1Cl	none (no result: CAL PDZ FP-1)
COC(=O)NNC(=O)COc1ccc(Cl)cc1	Dyrk1A ADPGlo 84 (no result: CAL PDZ FP-2) | ADP-Glo artifact inactive
O=C(c1cc2cc(Cl)ccc2[nH]1)N1CCN(c2ccccn2)CC1	none
O=C(Nc1nnc(Cc2ccccc2)s1)Nc1ccccc1F	none (no result: CAL PDZ FP-1)
CCOc1ccccc1NC(=O)NNC(=O)COc1cccc(C)c1C	none
Cc1ncsc1C(=O)N1CCCC(C(=O)c2ccc3ccccc3c2)C1 (stereo not drawn)	none
CC(C)(C)[C@H]1C=C(C(=O)N2CCN(Cc3ccccc3)CC2)O[C@@H](OCCCCO)C1	Dyrk1A ADPGlo 53 | ADP-Glo artifact inactive
